Experimental data from ChEMBL document CHEMBL2093137, “WHO-TDR NTD Screening”.
Converted amounts (≈) assume the structure as drawn.

Columns and labels:
[1] = system: Onchocerca ochengi; test: (§1) WHO-TDR: Onchocerciasis; assay type: functional; set-up: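 at 12.5 µM on microfilariae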
In short: (§2)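 A diverse library of 10,000 compounds from Life Chemicals, filtered for drug-likeness and reactive groups, was screened against whole microfilariae of Onchocerca ochengi or Onchocerca lienalis. These animal pathogens served as stand-ins for the human parasite. Activity is given as percent inhibition and as IC50.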

[2] = system: Trypanosoma brucei brucei; test: WHO-TDR: Human African Trypanosomiasis (HAT); assay type: functional, organism-based; settings: Squib-427
In short: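 Following previously published standard procedures, with reference drugs as positive controls, a whole-organism assay was run against bloodstream-form Trypanosoma brucei, Squib 427 strain. The compounds, 10,000 in all, came from a diverse Life Chemicals library filtered for drug-likeness and reactive groups. Reported values are IC50 for antiparasitic potency.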

[3] = system: Onchocerca ochengi; test: as §1; assay type: functional; set-up: concentration or dose not given beside the values; in short: as §2; remark: listed apart in the source
[4] = system: Schistosoma mansoni; test: WHO-TDR: Schistosomiasis; assay type: functional; set-up: concentration or dose not given beside the values
In short: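 A diverse library of 10,000 compounds from Life Chemicals, filtered for drug-likeness and reactive groups, was screened against whole larval and/or adult Schistosoma mansoni worms of the Puerto Rican strain. Previously published standard procedures were followed, with a reference drug as positive control. Activity is given as percent inhibition and as IC50.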

[5] = WHO-TDR: Cytotoxicity; assay type: toxicity, cell-based; settings: human, MRC5 cells
[6] = system: Plasmodium falciparum K1; test: WHO-TDR: Malaria; assay type: functional, organism-based, Homo sapiens; settings: Erythrocyte
In short: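 Life Chemicals supplied the diverse library of 10,000 compounds, which had been filtered for drug-likeness and reactive groups. Each was screened against the K1 strain of Plasmodium falciparum at its intra-erythrocytic stage in human red blood cells, using previously published standard procedures and a reference drug as positive control. The table reports IC50 for antiplasmodial potency.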

[7] = system: Trypanosoma cruzi; test: WHO-TDR: Chagas disease; assay type: functional, organism-based, Homo sapiens; settings: MRC5
In short: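 A diverse library of 10,000 compounds from Life Chemicals, filtered for drug-likeness and reactive groups, was screened against intracellular amastigotes of Trypanosoma cruzi Tulahuen CL2 beta-galactosidase strain. The parasites were grown in MRC-5SV2 human lung fibroblast host cells, and a reference drug served as positive control under previously published standard procedures. Antiparasitic potency is given as IC50.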

[8] = system: Leishmania infantum; test: WHO-TDR: Leishmaniasis; assay type: functional, organism-based, Mus musculus; settings: Macrophage
In short: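 IC50 values describe antiparasitic potency in this whole-organism screen. Leishmania infantum MHOM/MA(BE)/67 amastigotes were tested inside murine peritoneal macrophages against a 10,000-compound diverse Life Chemicals library. A reference drug served as positive control.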

| SMILES | % Inhibition [1] [%] | IC50 [2] [µg/mL] | % Inhibition [3] [%] | % Inhibition [4] [%] | IC50 [5] [µg/mL] | IC50 [6] [µg/mL] | IC50 [7] [µg/mL] | IC50 [8] [µg/mL] |
| --- | --- | --- | --- | --- | --- | --- | --- | --- |
| CCC(CO)Nc1nc(Nc2ccc(C)c(C)c2)c2nccnc2n1 (stereo not drawn) | 100 | 3.66 (≈ 10.8 µM) | 0 | 0 | > 10.2 | > 10.2 | > 10.2 | > 10.2 |
| CCSc1nnc(-c2ccccc2)c2sc(C)nc12 | 100 | 0.146 (≈ 0.508 µM) | 0 | 0 | 4.9 (≈ 17 µM) | 1.39 (≈ 4.82 µM) | 0.259 (≈ 0.901 µM) | 2.79 (≈ 9.71 µM) |
| NC(=O)c1cc(-c2ccccc2)sc1NC(=O)C1COc2ccccc2O1 (stereo not drawn) | 100 | 3.65 (≈ 9.6 µM) | 0 | 25 | 1.92 (≈ 5.04 µM) | 5.78 (≈ 15.2 µM) | 3.4 (≈ 8.93 µM) | > 11.4 |
| Cc1[nH]c2ccccc2c1S(=O)(=O)CCNC(=O)Nc1ccc(C(F)(F)F)cc1 | 100 | > 12.8 | 0 | 0 | > 12.8 | > 12.8 | > 12.8 | > 12.8 |
| Cc1cccc(NC(=O)Cn2nc(C(C)C)c3cnn(-c4ccccc4C)c3c2=O)c1 | 100 | > 12.5 | 0 | 0 | > 12.5 | > 12.5 | > 12.5 | > 12.5 |
| O=C(CC1CCCCN1S(=O)(=O)c1ccc(Cl)cc1)Nc1ccc2c(c1)OCO2 (stereo not drawn) | 0 | 4.24 (≈ 9.71 µM) | 0 | 0 | > 13.1 | > 13.1 | 0.789 (≈ 1.81 µM) | > 13.1 |
| COc1ccccc1N1CCN(c2nc(Nc3ccc(C)cc3)c3nccnc3n2)CC1 | 100 | 4.1 (≈ 9.6 µM) | 0 | 25 | 4.5 (≈ 10.5 µM) | 2.66 (≈ 6.23 µM) | 3.44 (≈ 8.05 µM) | 4.15 (≈ 9.71 µM) |
| O=C(CSc1ncc(-c2ccccc2)[nH]1)Nc1cc(C(F)(F)F)ccc1Cl | 100 | > 12.4 | 0 | 0 | > 12.4 | > 12.4 | > 12.4 | > 12.4 |
| Cc1cc(=O)[nH]c(-n2nc(C)cc2NC(=O)c2ccccc2C(F)(F)F)n1 | 0 | > 11.3 | 0 | 0 | 2.61 (≈ 6.91 µM) | > 11.3 | 0.409 (≈ 1.08 µM) | > 11.3 |
| CCCN1C(=O)CCc2cc(NS(=O)(=O)c3ccc(F)cc3)ccc21 | 100 | 3.56 (≈ 9.83 µM) | 0 | 0 | > 10.9 | > 10.9 | 10.9 (≈ 30 µM) | > 10.9 |
| CC(C)c1cc(C(=O)NCC2CCCO2)nn1-c1nc2ccccc2s1 (stereo not drawn) | 100 | > 11.1 | 0 | 0 | > 11.1 | > 11.1 | > 11.1 | > 11.1 |
| CCCOc1nn(CCC)cc1C(=O)N1CCN(c2ccccc2Cl)CC1 | 100 | 3.89 (≈ 9.95 µM) | 0 | 0 | > 11.7 | > 11.7 | 3.06 (≈ 7.83 µM) | > 11.7 |
| CN1CCCc2cc(C(CNC(=O)c3cccs3)N3CCCCC3)ccc21 (stereo not drawn) | 100 | 3.68 (≈ 9.6 µM) | 0 | 0 | > 11.5 | > 11.5 | 10.4 (≈ 27.2 µM) | > 11.5 |
| CC(C)CCN1C(=O)CCc2cc(NC(=O)COc3ccc(Cl)cc3)ccc21 | 100 | 3.89 (≈ 9.71 µM) | 0 | 0 | > 12 | 7.34 (≈ 18.3 µM) | 3.45 (≈ 8.61 µM) | > 12 |
| CSc1nc(NC(C)C)c2cnn(CCNC(=O)C34CC5CC(CC(C5)C3)C4)c2n1 | 100 | 4.07 (≈ 9.49 µM) | 0 | 0 | > 12.9 | > 12.9 | 4.17 (≈ 9.73 µM) | > 12.9 |
| O=C(CSc1nc(CC(=O)N2CCN(c3ccccc3F)CC2)cs1)Nc1ccc(F)cc1 | 100 | > 14.7 | 0 | 0 | > 14.7 | > 14.7 | > 14.7 | > 14.7 |
